# Experimental data reported in article PMC5830699 (ACS Omega, 2018).
# Values joined by “and” are separate entries in the source; they are usually repeats but may differ in a detail not shown here. Identical values can stand only once. “Also recorded” adds a separate entry of the source. Like-named read-outs stand apart in the source and are kept apart here.
# What was measured:
# Hydrogenivirga spp. MraY = assay type: biochemical; settings: for IC50: read-out: MraY inhibition IC50
# C. difficile ATCC 43596 = test: microbe, parasite or virus in culture; assay type: cell-based, Clostridium difficile; settings: for MIC: Clostridioides difficile, ATCC43596, read-out: C. difficile ATCC 43596 MIC
# M. jannaschii AglH = molecular target: T1, M. jannaschii AglH (Methanocaldococcus jannaschii, UniProt Q58513); test: AglH counterselection assay; assay type: biochemical; settings: read-out: AglH inhibition IC50, M. jannaschii AglH
# T1 sequence (Q58513 1-301): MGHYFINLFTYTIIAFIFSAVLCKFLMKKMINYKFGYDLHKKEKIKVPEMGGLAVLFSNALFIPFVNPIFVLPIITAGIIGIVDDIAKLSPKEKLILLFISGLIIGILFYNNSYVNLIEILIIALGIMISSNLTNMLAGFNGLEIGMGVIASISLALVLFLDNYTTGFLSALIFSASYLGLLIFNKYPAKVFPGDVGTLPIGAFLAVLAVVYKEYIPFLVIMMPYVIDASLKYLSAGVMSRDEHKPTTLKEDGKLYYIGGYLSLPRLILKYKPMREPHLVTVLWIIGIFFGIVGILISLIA
# sheep blood = test: Hemolysis assay; assay type: cell-based; settings: for IC50: read-out: hemolysis IC50, sheep blood
# vegetative C. difficile = settings: cited from earlier work
# [1] = tested on: C. difficile spore outgrowth; settings: high concentrations; cited from earlier work
# [2] = tested on: C. difficile (ATCC 43596) spores; test: C. difficile spore viability / outgrowth assay; assay type: cell-based, Clostridium difficile; settings: 24 h treatment, taurocholate agar
# E. coli WecA = molecular target: T2, E. coli WecA (Escherichia coli, UniProt P0AC78); test: biochemical; assay type: biochemical
# T2 sequence (P0AC78 1-367): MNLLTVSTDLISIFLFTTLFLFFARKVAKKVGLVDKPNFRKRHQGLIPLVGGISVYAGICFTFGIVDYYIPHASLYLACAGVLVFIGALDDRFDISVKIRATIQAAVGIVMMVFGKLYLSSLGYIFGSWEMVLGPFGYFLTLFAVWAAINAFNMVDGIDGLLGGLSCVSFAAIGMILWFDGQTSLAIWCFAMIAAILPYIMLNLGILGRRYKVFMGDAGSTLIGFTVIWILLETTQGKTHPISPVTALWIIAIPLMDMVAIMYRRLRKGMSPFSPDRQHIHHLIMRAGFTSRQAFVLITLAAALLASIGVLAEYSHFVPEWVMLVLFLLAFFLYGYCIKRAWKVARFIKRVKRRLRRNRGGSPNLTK
# [3] = tested on: Bacillus subtilis (ATCC 6051); test: microbe, parasite or virus in culture; assay type: cell-based; settings: ATCC6051, read-out: MIC Bacillus subtilis
# [4] = tested on: Staphylococcus pneumoniae; assay type: cell-based
# Vero cells = test: Vero cell cytotoxicity; assay type: cell-based, African green monkey
# Outline: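 Vero cells (ATCC CCL-81) grown in flasks, then seeded into 96-well plates in Eagle's minimum essential medium with 10% FBS and penicillin–streptomycin. Test compound stock was 1 mg per 100 μL in PEG 300–water (1/1). Serial dilutions spanning 0.78–200 μg/mL were added, with known-toxicity control compounds on every plate. After incubation, cytotoxicity was read by MTT.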
# Staphylococcus aureus = assay type: cell-based
# M. smegmatis WecA = molecular target: T3, M. smegmatis WecA (Mycolicibacterium smegmatis, UniProt A0R211); test: WecA inhibition assay; assay type: biochemical
# T3 sequence (A0R211 1-406): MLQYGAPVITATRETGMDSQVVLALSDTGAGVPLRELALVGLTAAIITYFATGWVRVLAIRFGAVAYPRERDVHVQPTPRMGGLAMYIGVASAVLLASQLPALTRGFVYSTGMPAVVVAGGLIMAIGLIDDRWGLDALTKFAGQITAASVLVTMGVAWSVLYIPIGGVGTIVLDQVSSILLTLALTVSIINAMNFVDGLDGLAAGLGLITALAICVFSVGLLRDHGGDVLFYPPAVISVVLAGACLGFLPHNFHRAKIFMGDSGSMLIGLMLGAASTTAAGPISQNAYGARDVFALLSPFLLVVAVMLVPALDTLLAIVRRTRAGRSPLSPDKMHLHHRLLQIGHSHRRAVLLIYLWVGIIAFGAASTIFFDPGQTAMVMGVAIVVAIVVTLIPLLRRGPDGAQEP
# Lactobacillus spp. = assay type: cell-based
# [5] = tested on: Clostridium perfringens (ATCC 13124); test: microbe, parasite or virus in culture; assay type: cell-based; settings: ATCC13124, read-out: MIC Clostridium perfringens
# Water solubility = assay type: physicochemical
# [6] = tested on: all Gram-negative bacteria tested; assay type: cell-based
compound,measurement,setting,value
"CN(CCCN)[C@H](C(=O)O)[C@@H](O[C@@H]1O[C@H](CN)[C@@H](O)[C@H]1O)[C@H]1O[C@@H](n2ccc(=O)[nH]c2=O)C(O)C1O (stereo partly drawn) [compound 5, FR-900493-5′R,6′S-Diastereomer]",IC50,Hydrogenivirga spp. MraY,> 100 µM
same,MIC,C. difficile ATCC 43596,> 25 mg/L
tunicamycin [reference compound],IC50,M. jannaschii AglH,13.3 ± 8.1 µM
same,IC50,sheep blood,15 ± 7.83 µM
same,C. difficile ATCC 43596 MIC,C. difficile ATCC 43596,>25.0 mg/L and >50.0 mg/L
CCc1c(Cl)c(O)c(Cl)c(O)c1C(=O)O[C@H]1[C@H](O)[C@H](OC)[C@H](OC/C2=C\C=C\C[C@H](O)/C(C)=C/[C@H](CC)[C@@H](O[C@@H]3OC(C)(C)[C@@H](OC(=O)C(C)C)[C@H](O)[C@@H]3O)/C(C)=C/C(C)=C/C[C@@H]([C@@H](C)O)OC2=O)O[C@@H]1C [fidaxomicin],MIC90,vegetative C. difficile,0.5 mg/L
same,concentration inhibiting C. difficile spore outgrowth,[1],4.0 to 14 µg/mL
"CN(CCCN)[C@@H](C(=O)O)[C@@H](O[C@@H]1O[C@H](CN)[C@@H](O)[C@H]1O)[C@H]1O[C@@H](n2ccc(=O)[nH]c2=O)C(O)C1O (stereo partly drawn) [compound 6, FR-900493-5′R, 6′R-Diastereomer]",IC50,Hydrogenivirga spp. MraY,> 100 µM
same,MIC,C. difficile ATCC 43596,> 25 mg/L
"CN[C@H](CC(C)C)C(=O)N[C@H]1C(=O)N[C@@H](CC(N)=O)C(=O)N[C@H]2C(=O)N[C@H]3C(=O)N[C@H](C(=O)N[C@H](C(=O)O)c4cc(O)cc(O)c4-c4cc3ccc4O)[C@H](O)c3ccc(c(Cl)c3)Oc3cc2cc(c3O[C@@H]2O[C@H](CO)[C@@H](O)[C@H](O)[C@H]2O[C@H]2C[C@](C)(N)[C@H](O)[C@H](C)O2)Oc2ccc(cc2Cl)[C@H]1O [vancomycin, reference compound]",outgrowth of C. difficile spores (in words),[2]; 5× MIC,did not inhibit the spore outgrowth
same,IC50,E. coli WecA,> 50 µM
same,IC50,Hydrogenivirga spp. MraY,> 50 µM
same,MIC,C. difficile ATCC 43596,2.5 mg/L
"CN(CCCN)[C@H](C(N)=O)[C@H](O[C@@H]1O[C@H](CN)[C@@H](O)[C@H]1O)[C@H]1O[C@@H](n2ccc(=O)[nH]c2=O)C(O)C1O (some centres unmarked) [compound 7, FR-900493-Amide]",WecA inhibitory activity (in words),E. coli WecA,equal to that of 1
same,MraY inhibitory activity (in words),Hydrogenivirga spp. MraY,equal to that of 1
same,IC50,Hydrogenivirga spp. MraY,25 ± 9.67 µM
same,MIC,C. difficile ATCC 43596,> 25 mg/L
CN(CCCC(=O)NCc1ccc(N2CCC(Oc3ccc(OC(F)(F)F)cc3)CC2)cc1)[C@H](C(N)=O)[C@H](O[C@@H]1O[C@H](CN)[C@@H](O)[C@H]1O)[C@H]1O[C@@H](n2ccc(=O)[nH]c2=O)C(O)C1O (some centres unmarked) [compound 12],MraY inhibitory activity relative to FR-900493 (1),Hydrogenivirga spp. MraY,> 3 fold
same,anti-C. difficile activity in library screen,C. difficile ATCC 43596,displayed anti-C. difficile activity
same,MIC,C. difficile ATCC 43596,50 ± 5.81 mg/L
Cc1ncc([N+](=O)[O-])n1CCO [metronidazole],outgrowth of C. difficile spores (in words),[2]; 5× MIC,did not inhibit the spore outgrowth
"NCCCN[C@H](C(N)=O)[C@H](O[C@@H]1O[C@H](CN)[C@@H](O)[C@H]1O)[C@H]1O[C@@H](n2ccc(=O)[nH]c2=O)C(O)C1O (some centres unmarked) [compound 8, De N-Methyl FR-900493]",IC50,E. coli WecA,> 100 µM
same,WecA inhibitory activity (in words),E. coli WecA,completely lost
same,MraY inhibitory activity (in words),Hydrogenivirga spp. MraY,completely lost
same,IC50,Hydrogenivirga spp. MraY,> 100 µM
same,MIC,C. difficile ATCC 43596,> 25 mg/L
NC[C@H]1O[C@@H](O[C@@H]([C@H](NCCCC(=O)NCc2ccc(N3CCC(Oc4ccc(OC(F)(F)F)cc4)CC3)cc2)C(N)=O)[C@H]2O[C@@H](n3ccc(=O)[nH]c3=O)C(O)C2O)[C@H](O)[C@@H]1O (some centres unmarked) [compound 11],MIC,[3],1.6 mg/L
same,outgrowth of C. difficile spores (in words),[2]; 2× MIC,prevented the outgrowth; also recorded: inhibited the outgrowth
same,growth inhibition of Staphylococcus pneumoniae,[4],> 25.0 µg/mL
same,induction of hemolysis (in words),sheep blood; at 100 μM concentration,does not induce hemolysis
same,IC50,sheep blood; listed as UT-17460 (11),206 ± 4.33 µM
same,IC50,"Vero cells; Chlorocebus sabaeus, Vero, read-out: Vero cells IC50, cytotoxicity, MTT",65 ± 4.65 µM
same,cytotoxicity against Vero cells of 11 relative to 10,Vero cells; less cytotoxic than 10,approximately 8 times
same,growth inhibition of Staphylococcus aureus,Staphylococcus aureus,> 25.0 µg/mL
same,IC50,M. smegmatis WecA,0.25 µM
same,growth inhibition of Lactobacillus spp.,Lactobacillus spp.,> 25.0 µg/mL
same,C. difficile ATCC 43596 MIC,C. difficile ATCC 43596,3.25 ± 4.40 mg/L
same,anti-C. difficile activity in library screen,C. difficile ATCC 43596,displayed anti-C. difficile activity
same,MIC,C. difficile ATCC 43596,3.25 mg/L
same,MIC,[5],3.1 mg/L
same,water solubility of 11 relative to 10,Water solubility; greater than 10,200 times
same,solubility,Water solubility; water,22 mg/mL
same,growth inhibition of all Gram-negative bacteria tested,[6],> 25.0 µg/mL
CC(=O)NC[C@H]1CN(c2ccc(N3CCOCC3)c(F)c2)C(=O)O1 [linezolid],outgrowth of C. difficile spores (in words),[2]; 5× MIC,did not inhibit the spore outgrowth
